Residue numbers refer to the chain shown, from its start.
Columns and labels:
Settings in all cases: stereoisomer not certain
[1] = biological target: T1, OR8U1 (Homo sapiens) (UniProt Q8NH10)
T1 sequence (whole entry): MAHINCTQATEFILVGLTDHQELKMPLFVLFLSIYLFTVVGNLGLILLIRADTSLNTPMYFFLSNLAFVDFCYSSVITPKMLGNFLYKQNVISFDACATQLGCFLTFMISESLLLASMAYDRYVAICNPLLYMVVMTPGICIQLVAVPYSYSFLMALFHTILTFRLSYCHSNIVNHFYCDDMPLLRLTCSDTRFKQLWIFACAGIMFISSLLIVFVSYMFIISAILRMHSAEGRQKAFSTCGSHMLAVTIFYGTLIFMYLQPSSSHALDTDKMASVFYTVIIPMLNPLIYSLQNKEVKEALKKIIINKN
Method in brief: (§1)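 Assay methods differ from source to source, frequently being transient luciferase assays in mammalian cell lines. For each receptor–molecule pair, the label responsive (active) applies when the original authors judged the measured signal statistically different from baseline, and non-responsive (inactive) applies otherwise.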

[2] = biological target: T2, OR8U3 (Homo sapiens) (UniProt Q8NH85)
T2 sequence (whole entry): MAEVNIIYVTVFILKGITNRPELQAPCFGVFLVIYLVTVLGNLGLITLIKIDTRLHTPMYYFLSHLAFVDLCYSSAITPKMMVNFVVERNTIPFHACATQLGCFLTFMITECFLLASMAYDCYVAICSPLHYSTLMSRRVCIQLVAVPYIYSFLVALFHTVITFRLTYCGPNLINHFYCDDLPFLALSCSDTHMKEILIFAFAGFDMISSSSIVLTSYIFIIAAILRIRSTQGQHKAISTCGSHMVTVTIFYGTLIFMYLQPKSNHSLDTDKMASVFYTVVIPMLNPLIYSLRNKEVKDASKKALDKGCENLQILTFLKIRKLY
Method in brief: as §1

[3] = biological target: T3, OR8U8 (Homo sapiens) (UniProt P0C7N1)
T3 sequence (whole entry): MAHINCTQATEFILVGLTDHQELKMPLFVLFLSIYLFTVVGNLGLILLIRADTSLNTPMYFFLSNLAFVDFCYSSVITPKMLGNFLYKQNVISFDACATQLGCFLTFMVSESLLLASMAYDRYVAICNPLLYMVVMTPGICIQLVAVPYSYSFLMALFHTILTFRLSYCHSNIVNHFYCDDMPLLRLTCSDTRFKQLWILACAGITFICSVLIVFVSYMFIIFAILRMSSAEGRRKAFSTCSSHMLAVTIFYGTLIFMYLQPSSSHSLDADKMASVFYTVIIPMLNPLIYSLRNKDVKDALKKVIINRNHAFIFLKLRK
Method in brief: as §1

[4] = biological target: T4, OR8U9 (Homo sapiens) (UniProt P0C7N5)
T4 sequence (whole entry): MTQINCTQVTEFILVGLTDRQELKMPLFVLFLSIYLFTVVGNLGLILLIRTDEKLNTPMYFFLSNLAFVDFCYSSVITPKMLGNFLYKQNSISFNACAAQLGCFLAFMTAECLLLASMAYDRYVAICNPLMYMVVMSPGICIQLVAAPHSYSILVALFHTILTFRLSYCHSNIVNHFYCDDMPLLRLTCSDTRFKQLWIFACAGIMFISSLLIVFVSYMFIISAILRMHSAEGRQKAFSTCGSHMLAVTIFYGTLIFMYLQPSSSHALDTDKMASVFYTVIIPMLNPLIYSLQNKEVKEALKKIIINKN
Method in brief: as §1

[5] = biological target: T5, OR9A2 (Homo sapiens) (UniProt Q8NGT5)
T5 sequence (whole entry): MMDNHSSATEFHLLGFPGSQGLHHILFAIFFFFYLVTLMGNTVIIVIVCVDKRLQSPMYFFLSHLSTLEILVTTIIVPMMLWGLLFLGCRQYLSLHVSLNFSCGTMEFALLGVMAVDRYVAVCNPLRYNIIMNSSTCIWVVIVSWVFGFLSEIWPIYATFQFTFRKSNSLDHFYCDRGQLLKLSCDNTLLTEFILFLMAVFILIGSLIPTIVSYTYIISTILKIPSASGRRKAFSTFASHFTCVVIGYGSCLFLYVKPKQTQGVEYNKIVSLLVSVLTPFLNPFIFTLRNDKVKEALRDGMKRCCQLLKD
Method in brief: as §1

[6] = test system: T6, OR8U8
T6 sequence (whole entry): T3 sequence (whole entry) with V109I, S112C
Method in brief: as §1

[7] = test system: T7, OR8U8; remark: listed apart in the source
T7 sequence (whole entry): T3 sequence (whole entry) with H20R, V109I, R165C
Method in brief: as §1

[8] = test system: T8, OR8U9 T2A Q3H Q293R
T8 sequence (whole entry): T4 sequence (whole entry) with T2A, Q3H, Q293R
Method in brief: as §1

[9] = test system: T9, OR8U9
T9 sequence (whole entry): T4 sequence (whole entry) with Q293R
Method in brief: as §1

[10] = test system: T10, OR9A2 C304Y
T10 sequence (whole entry): T5 sequence (whole entry) with C304Y
Method in brief: as §1

Measured: odorant receptor agonist call

CCC(S)C(C)CO (stereo not drawn)
inactive: [1] | [2] | [3] | [4] | [5]

CCCC(S)CCOC(C)=O (stereo not drawn)
inactive: [1] | [2] | [6] | [7] | [4] | [8] | [9] | [5] | [10]

CCCCC(S)C(C)CO (stereo not drawn)
inactive: [1] | [2] | [3] | [4] | [5]

CC(CO)CS (stereo not drawn)
inactive: [1] | [2] | [3] | [4] | [5]

O=c1ccc2ccccc2o1
active: [2]

O=C1CCOc2ccccc21
active: [2]

CC1=C(O)C(=O)C(C)O1 (stereo not drawn)
inactive: [1] | [2] | [6] | [7] | [4] | [8] | [9] | [5] | [10]

CC1=C(O)C(=O)OC1C (stereo not drawn)
inactive: [1] | [2] | [6] | [7] | [4] | [8] | [9] | [5] | [10]

CC(=O)c1c(C)c([N+](=O)[O-])c(C(C)(C)C)c([N+](=O)[O-])c1C
inactive: [1] | [2] | [3] | [4] | [5]

CCCCCC(=O)C(C)C(C)=O (stereo not drawn)
inactive: [1] | [2] | [3] | [4] | [5]

CC1=NC(C)C(C)S1 (stereo not drawn)
inactive: [1] | [2] | [6] | [7] | [4] | [8] | [9] | [5] | [10]

CCC1OC(=O)C(O)=C1C (stereo not drawn)
inactive: [1] | [2] | [6] | [7] | [4] | [8] | [9] | [5] | [10]

Cc1cnc(C)c(C)n1
inactive: [1] | [2] | [6] | [7] | [4] | [8] | [9] | [5] | [10]

CCCCCCC=CCCC=O
inactive: [1] | [2] | [3] | [4] | [8] | [9] | [5] | [10]

CCC1OC(C)=C(O)C1=O (stereo not drawn)
inactive: [1] | [2] | [6] | [7] | [4] | [8] | [9] | [5] | [10]

CCCCCC(S)C(C)CO (stereo not drawn)
inactive: [1] | [2] | [3] | [4] | [5]

CC1CCCCCCCCCCCCC(=O)C1 (stereo not drawn)
inactive: [1] | [2] | [3] | [4] | [5]

— the M2OR odorant receptor database
